Measured values gathered from unrelated publications.
Each line is one published result; the experiments were not run side by side.
Chymotrypsinogen A: Chymotrypsinogen A (Bos taurus, UniProt P00766)
lecA: PA-I galactophilic lectin (lecA, Pseudomonas aeruginosa, UniProt Q05097)

Structure (SMILES) | target | assay | setting | Ki [µM]
Cc1ccc2c(c1)c1c3n2CCNC3CCC1 (stereo not shown) | Amine oxidase [flavin-containing] A (Maoa, Rattus norvegicus, UniProt P21396) | enzyme activity, inhibitor | pH 7.5 | 0.77
CCCC[C@H](NC(=O)[C@H](CCC(N)=O)NC(=O)[C@H](CO)NC(=O)[C@H](Cc1ccccc1)NC(=O)CCCCCN)C(=O)N[C@@H](CCCBr)B(O)O | Chymotrypsinogen A | enzyme activity, inhibitor, fluorescence | – | 0.58
OCC(F)(F)F | ADH1 (Saccharomyces cerevisiae, UniProt P00330, W55R) | enzyme activity, inhibitor | – | 74000
O=C(CCCCn1cc(CN2CCN(c3cc4c(cc3F)c(=O)c(C(=O)O)cn4C3CC3)CC2)nn1)Nc1ccc(S[C@@H]2O[C@H](CO)[C@H](O)[C@H](O)[C@H]2O)cc1 | lecA | ligand displacement, FP | – | 3.27
CCCC[C@H](NC(=O)[C@H](CCC(N)=O)NC(=O)[C@H](CO)NC(=O)[C@H](C)NC(=O)CCCCCN)C(=O)N[C@@H](CCCBr)B(O)O | Chymotrypsinogen A | enzyme activity, inhibitor, fluorescence | – | 0.166
NC(=O)C1=CN([C@@H]2O[C@H](COP(=O)(O)OP(=O)(O)OC[C@H]3O[C@@H](n4cnc5c(N)ncnc54)[C@H](O)[C@@H]3O)[C@@H](O)[C@H]2O)C=CC1 | ADH1 (Saccharomyces cerevisiae, UniProt P00330, W83R) | enzyme activity, inhibitor | – | 24
C/C(=C\C(=O)OCCCCCCCCC(=O)O)C[C@@H]1OC[C@H](C[C@@H]2O[C@H]2[C@@H](C)[C@H](C)O)[C@@H](O)[C@H]1O | Isoleucine--tRNA ligase (ileS, Escherichia coli K-12, UniProt P00956) | enzyme activity, inhibitor, absorbance | – | 0.0008
O=C(CCCCn1cc(CCN2CCN(c3cc4c(cc3F)c(=O)c(C(=O)O)cn4C3CC3)CC2)nn1)Nc1ccc(S[C@@H]2O[C@H](CO)[C@H](O)[C@H](O)[C@H]2O)cc1 | lecA | ligand displacement, FP | – | 2.7
CCCC[C@H](NC(=O)[C@H](CCC(N)=O)NC(=O)[C@H](CO)NC(=O)[C@H](C)NC(=O)CCCCCN)C(=O)N[C@@H](Cc1ccccc1)B(O)O | Chymotrypsinogen A | enzyme activity, inhibitor, fluorescence | – | 0.0362
[N-]=[N+]=NCC(=O)Nc1ccc(S[C@@H]2O[C@H](CO)[C@H](O)[C@H](O)[C@H]2O)cc1 | lecA | ligand displacement, FP | – | 4.16
CCCC[C@H](NC(=O)[C@H](CCC(N)=O)NC(=O)[C@H](CO)NC(=O)C[C@@H](Cc1ccc2ccccc2c1)NC(=O)CCCCCN)C(=O)N[C@@H](Cc1ccccc1)B(O)O | Chymotrypsinogen A | enzyme activity, inhibitor, fluorescence | – | 0.00721
O=[N+]([O-])c1ccc(O[C@@H]2O[C@H](CO)[C@H](O)[C@H](O)[C@H]2O)cc1 | lecA | ligand displacement, FP | – | 26.9
O=C(Cn1cc(CCN2CCN(c3cc4c(cc3F)c(=O)c(C(=O)O)cn4C3CC3)CC2)nn1)Nc1ccc(S[C@@H]2O[C@H](CO)[C@H](O)[C@H](O)[C@H]2O)cc1 | lecA | ligand displacement, FP | – | 1.48
